What was measured:
mouse sarcoma S180 cells = assay: Cell Counting Kit-8 cytotoxicity assay, S180; format: cell-based; details: S-180, 48 h
Procedure, shortened: (§1)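 Cells were seeded at 5×10^3 per well in DMEM with 10% FBS, 100 μg/mL streptomycin and 100 IU/mL penicillin, then held 24 h at 37°C under 5% CO2. Medium was replaced with test compound at CA4-equivalent concentrations of 0.0025, 0.025, 0.25, 2.5, 25, 125 and 250 μM for 48 h. Then 10% CCK-8 was added for 1.5 h at 37°C and A450 read. Viability was calculated against control and blank wells, and IC50 derived.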

[1] = tested on: human breast adenocarcinoma MCF-7 cells; assay: Cell Counting Kit-8 cytotoxicity assay, MCF-7; format: cell-based; details: MCF7, 48 h
Procedure, shortened: as §1

[2] = tested on: human hepatocellular liver carcinoma HepG2 cells; assay: Cell Counting Kit-8 cytotoxicity assay, HepG2; format: cell-based; details: HepG2, 48 h
Procedure, shortened: as §1

[3] = In vivo biodistribution in S180 tumor-bearing mice; details: iv, drug-equivalent doses of 28 mg/kg CA4P, heart, kidney, liver, spleen, lung
[4] = In vivo pharmacokinetics after tail vein injection; details: 2 h following injection, SD rats
Procedure, shortened: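 Male rats (180–200 g) were fasted 12 h, then dosed into the tail vein at drug-equivalent 28 mg/kg of phosphate prodrug. Orbital-vein blood was taken at 2, 5, 10, 15, 20, 30 and 45 min and at 1, 1.5, 2, 4, 6 and 10 h, into heparinized vials. Plasma was separated (4,000 rpm, 10 min), stored at −20°C, and prodrug and released parent drug were quantified by HPLC. n=6, mean ± SD.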

Structure (SMILES)	IC50 (mouse sarcoma S180 cells) [nM]	IC50 [1] [nM]	IC50 [2] [nM]	Tissue detection of prodrug [3]	Detection of prodrug in plasma [4]
COc1ccc(/C=C\c2cc(OC)c(OC)c(OC)c2)cc1O [CA4, combretastatin A4]	< 1	4 ± 2	64 ± 6		
COc1ccc(/C=C\c2cc(OC)c(OC)c(OC)c2)cc1OP(=O)(O)O [CA4P, combretastatin A4 phosphate]	< 1	50 ± 8	179 ± 53	could be detected in the heart, liver, spleen, lung, kidney, and tumor	could not be detected
